Assay results taken from ChEMBL document CHEMBL4354811, “Discovery of Novel Aryl Carboxamide Derivatives as Hypoxia-Inducible Factor 1α Signaling Inhibitors with Potent Activities of Anticancer Metastasis” (J Med Chem, 2019).
The source made the active and inactive calls.

Tests used:
MDA-MB-231 [1] = assay: Downregulation of MMP9 protein expression in human MDA-MB-231 cells incubated with compound under normoxia for 1 hr followed by hypoxia induction and measured after 24 hrs by Western blot analysis; type: functional, cell-based
How it was run: (§1)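 MDA-MB-231 cells given 2, 5 or 10 μM under normoxia 1 h, then hypoxia 24 h; E-cadherin, vimentin, MMP-2, MMP-9 by western blot, GAPDH loading control; three independent experiments.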

MDA-MB-231 [2] = assay: Inhibition of HIF1alpha accumulation in hypoxia-induced human MDA-MB-231 cells incubated with compound under normoxia for 1 hr followed by hypoxia induction and measured after 24 hrs by Western blot analysis; type: functional, cell-based
How it was run: (§2)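 MDA-MB-231, SKOV3 and HeLa cells exposed to hypoxia with compound at a range of concentrations; HIF-1α accumulation assessed by western blot.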

MDA-MB-231 [3] = assay: Downregulation of MMP2 protein expression in human MDA-MB-231 cells incubated with compound under normoxia for 1 hr followed by hypoxia induction and measured after 24 hrs by Western blot analysis; type: functional, cell-based; how it was run: as §1
MDA-MB-231 [4] = assay: Antimetastatic activity against human MDA-MB-231 cells stable expressing luciferase xenografted in ip dosed BALB/c nude mouse assessed as reduction in lung colonization of tumor cells administered every 2 days for 3 weeks starting at 24 hrs post-trensfection and measured at 24 hrs after final dose by bioluminescent imaging assay; type: functional, organism-based
How it was run: (§3)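 Luciferase-expressing MDA-MB-231 cells injected into tail vein of BALB/c nude mice; i.p. vehicle or 15 and 30 mg/kg starting 24 h later, every 2 days for 20 days; bioluminescence imaged 24 h after last dose; lungs examined by H&E histology; n = 4 per group, mean ± SD.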

HCCLM3 = assay: Inhibition of HIF1alpha accumulation in hypoxia-induced human HCCLM3 cells at 10 uM incubated with compound under normoxia for 1 hr followed by hypoxia induction and measured after 24 hrs by Western blot analysis; type: functional, cell-based
How it was run: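 LM3 cells treated at 10 μM under hypoxia; HIF-1α protein by western blot, LW6 as reference.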

MDA-MB-231 [5] = assay: Antimetastatic activity against human MDA-MB-231 cells stable expressing luciferase xenografted in ip dosed BALB/c nude mouse assessed as reduction in lung colonization of tumor cells administered every 2 days for 3 weeks starting at 24 hrs post-trensfection and measured at 24 hrs after final doses by H and E staining method; type: functional, organism-based; how it was run: as §3
HUVEC [6] = assay: Antiangiogenic activity in HUVEC assessed as suppression of capillary-like tubule formation at 2 to 5 uM incubated under hypoxia for 12 hrs by inverted microscopic method; type: functional, cell-based; settings: Homo sapiens
How it was run: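 HUVECs seeded on matrigel-precoated wells under hypoxia, treated at 2 or 5 μM; capillary-like tubule branches photographed; representative of three independent experiments.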

HUVEC [7] = assay: Antiangiogenic activity in HUVEC assessed as reduction in VEGF mRNA expression incubated with compound under normoxia for 1 hr followed by hypoxia induction and measured after 24 hrs by real time-PCR analysis; type: functional, cell-based; settings: Homo sapiens
How it was run: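 HUVECs treated with 0.5 or 1 μM; VEGF mRNA by real-time PCR, normalized to GAPDH, compared with normoxia and untreated hypoxic controls; means ± SD of three independent experiments.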

[8] = Cytotoxicity against human HCCLM3 cells assessed as reduction in cell viability incubated for 48 hrs by MTT assay; type: cell-based
MDA-MB-231 [9] = assay: Induction of E-cadherin protein expression in human MDA-MB-231 cells incubated with compound under normoxia for 1 hr followed by hypoxia induction and measured after 24 hrs by Western blot analysis; type: functional, cell-based; how it was run: as §1
MDA-MB-231 [10] = assay: Induction of apoptosis in human MDA-MB-231 cells at 2 to 10 uM incubated for 24 hrs; type: cell-based; settings: mda-mb-231, 24 h
[11] = biological target: Hypoxia-inducible factor 1-alpha (Homo sapiens) (UniProt Q16665); assay: Inhibition of HIF1alpha transcriptional activity in hypoxia-induced human HCCLM3 cells co-transfected with luciferase reporter plasmid containing five copies of HREs and pRL-SV40 plasmid encoding Renilla luciferase at 10 uM incubated with compound under normoxia for 1 hr followed by hypoxia induction and measured after 24 hrs by HRE-dependent dual luciferase reporter gene assay relative to control
How it was run: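 LM3 cells co-transfected with firefly luciferase reporter carrying five HRE copies plus pRL-SV40 Renilla plasmid; after transfection treated and kept under hypoxia; firefly luminescence normalized to Renilla. Single-point inhibition rate at 10 μM; IC50 for selected compounds.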

HeLa = assay: Inhibition of HIF1alpha accumulation in hypoxia-induced human HeLa cells incubated with compound under normoxia for 1 hr followed by hypoxia induction and measured after 24 hrs by Western blot analysis; type: functional, cell-based; how it was run: as §2
[12] = biological target: Hypoxia-inducible factor 1-alpha (Homo sapiens) (UniProt Q16665); assay: Induction of HIF1alpha (unknown origin) degradation
MDA-MB-231 [13] = assay: Inhibition of vimentin protein expression in human MDA-MB-231 cells incubated with compound under normoxia for 1 hr followed by hypoxia induction and measured after 24 hrs by Western blot analysis; type: functional, cell-based; how it was run: as §1
MDA-MB-231 [14] = assay: Inhibition of cell growth in human MDA-MB-231 cells at 2 to 10 uM incubated for 24 hrs; type: cell-based; settings: mda-mb-231, 24 h
SK-OV-3 = assay: Inhibition of HIF1alpha accumulation in hypoxia-induced human SKOV3 cells incubated with compound under normoxia for 1 hr followed by hypoxia induction and measured after 24 hrs by Western blot analysis; type: functional, cell-based; how it was run: as §2
[15] = biological target: Hypoxia-inducible factor 1-alpha (Homo sapiens) (UniProt Q16665); assay: Potency index, ratio of IC50 for LW6 to IC50 for test compound for inhibition of HIF1alpha transcriptional activity in hypoxia-induced human HCCLM3 cells incubated with compound under normoxia for 1 hr followed by hypoxia induction and measured after 24 hrs by HRE-dependent dual luciferase reporter gene assay
Danio rerio = organism: Danio rerio; assay: Antiangiogenic activity in […]/EGFP transgenic zebrafish embryo assessed as destruction of subintestinal vessel at 0.5 to 1 uM incubated for 24 hrs by confocal microscopic method; type: functional, organism-based
How it was run: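 Transgenic zebrafish with GFP-labeled vascular endothelium; embryos selected, […], exposed 24 h to 0.5 or 1 μM (DMSO vehicle, n = 10; apatinib 0.5 μM reference); SIVs imaged by confocal microscopy and counted per field; means ± SD, three independent experiments.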

HUVEC [16] = assay: Antiangiogenic activity in HUVEC assessed as disruption in capillary-like tubule formation at 5 uM incubated under hypoxia for 12 hrs by inverted microscopic method; type: functional, Homo sapiens
How it was run: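 HUVECs on matrigel-precoated wells, incubated under hypoxia with 5 μM compound; tubule branches photographed; three independent experiments.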

[17] = biological target: Hypoxia-inducible factor 1-alpha (Homo sapiens) (UniProt Q16665); assay: Potency index, ratio of IC50 for 2-Methyl-N-phenethylthiazole-4-carboxamide to IC50 for test compound for inhibition of HIF1alpha transcriptional activity in hypoxia-induced human HCCLM3 cells incubated with compound under normoxia for 1 hr followed by hypoxia induction and measured after 24 hrs by HRE-dependent dual luciferase reporter gene assay
[18] = Toxicity in BALB/c nude mouse xenografted with human MDA-MB-231 cells stable expressing luciferase assessed as change in body weight at 15 to 30 mg/kg, ip administered every 2 days for 3 weeks starting at 24 hrs post-trensfection; type: organism-based; settings: in vivo
How it was run: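 Tail-vein luciferase MDA-MB-231 lung-metastasis model in BALB/c nude mice; 15 or 30 mg/kg i.p. every 2 days for 20 days from 24 h post-injection; body weight recorded at study end.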

HUVEC [19] = assay: Antiproliferative activity against HUVEC at 2 to 5 uM; type: cell-based; settings: human
MDA-MB-231 [20] = assay: Inhibition of cell invasion in human MDA-MB-231 cells incubated with compound under normoxia for 1 hr followed by hypoxia induction and measured after 24 hrs by transwell assay/crystal violet staining based inverted microscopic method; type: functional
How it was run: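 Transwell with MDA-MB-231 cells in upper chamber on matrigel-precoated inserts; 2, 5, 10 μM under normoxia 1 h then hypoxia 24 h; invaded cells stained with crystal violet and counted; three experiments, means ± SD.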

MDA-MB-231 [21] = assay: Inhibition of cell migration in human MDA-MB-231 cells incubated with compound under normoxia for 1 hr followed by hypoxia induction and measured after 24 hrs by wound healing assay based inverted microscopic method; type: functional
How it was run: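 Wound-healing: monolayer of MDA-MB-231 scratched, treated 2, 5, 10 μM or DMSO under normoxia 1 h then hypoxia 24 h; wound closure imaged; three independent experiments.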

Sequence of Hypoxia-inducible factor 1-alpha (Homo sapiens) (Q16665 whole entry, looked up): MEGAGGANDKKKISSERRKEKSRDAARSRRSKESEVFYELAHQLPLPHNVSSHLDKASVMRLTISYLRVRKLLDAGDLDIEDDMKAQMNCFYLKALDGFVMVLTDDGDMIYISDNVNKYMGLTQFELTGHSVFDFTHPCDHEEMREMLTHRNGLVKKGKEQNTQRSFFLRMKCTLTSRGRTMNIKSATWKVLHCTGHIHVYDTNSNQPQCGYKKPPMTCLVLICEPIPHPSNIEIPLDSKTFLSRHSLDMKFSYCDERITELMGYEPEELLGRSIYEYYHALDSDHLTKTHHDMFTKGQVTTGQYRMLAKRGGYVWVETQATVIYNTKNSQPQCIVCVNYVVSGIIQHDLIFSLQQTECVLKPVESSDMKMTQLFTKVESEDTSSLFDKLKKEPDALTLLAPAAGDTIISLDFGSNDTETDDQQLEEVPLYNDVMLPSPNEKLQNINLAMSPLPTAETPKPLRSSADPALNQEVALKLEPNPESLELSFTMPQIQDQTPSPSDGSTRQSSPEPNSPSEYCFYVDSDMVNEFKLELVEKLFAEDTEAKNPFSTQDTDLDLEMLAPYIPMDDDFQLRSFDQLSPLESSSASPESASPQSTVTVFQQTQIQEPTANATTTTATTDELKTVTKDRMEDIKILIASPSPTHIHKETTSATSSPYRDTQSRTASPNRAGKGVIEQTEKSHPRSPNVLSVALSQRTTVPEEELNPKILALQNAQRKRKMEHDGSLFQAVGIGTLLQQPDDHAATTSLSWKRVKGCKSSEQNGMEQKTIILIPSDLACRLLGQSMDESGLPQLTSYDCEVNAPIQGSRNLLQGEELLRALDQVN

COc1ccccc1-c1ccc(C(=O)NCCc2ccccc2F)nc1
> 50 µM: CC50 at 48 h [8]
active: inhibition (MDA-MB-231 [1]) Dose-dependent effect | inhibition (MDA-MB-231 [2]) Dose-dependent effect | inhibition (MDA-MB-231 [3]) Dose-dependent effect | Activity (MDA-MB-231 [4]) Dose-dependent effect | HIF-1α accumulation inhibition (qualitative) (HCCLM3) | Activity (MDA-MB-231 [5]) Dose-dependent effect | Activity (HUVEC [6]) | Activity (HUVEC [7]) Dose-dependent effect | Activity (MDA-MB-231 [9]) Dose-dependent effect | inhibition (HeLa) Dose-dependent effect | Activity [12] | inhibition (MDA-MB-231 [13]) Dose-dependent effect | inhibition (SK-OV-3) Dose-dependent effect | Activity (Danio rerio) | inhibition (MDA-MB-231 [20]) Dose-dependent effect | inhibition (MDA-MB-231 [21]) Dose-dependent effect
Non-Toxic: Activity (MDA-MB-231 [10]) | growth inhibition (GI) (MDA-MB-231 [14]) | Activity [18] | Activity (HUVEC [19])
100%: Activity (HUVEC [16])
91.4 to 97.7%: inhibition [11]
10: Ratio IC50 [15]
170: Ratio IC50 [17]
